From ChEMBL document CHEMBL3120097, “HCV NS5A replication complex inhibitors. Part 4. Optimization for genotype 1a replicon inhibitory activity” (J Med Chem, 2014)

What was measured:
[1] = system: Bovine viral diarrhea virus 1; experiment: Antiviral activity against BVDV infected in bovine MDBK cells after 72 hrs by luciferase reporter gene assay; format: functional, organism-based; settings: Bovine viral diarrhea virus isolates and strains
[2] = Cytotoxicity against bovine MDBK cells after 3 days by CellTitre-Blue assay; format: cell-based, Bos taurus; settings: cattle
[3] = system: Hepatitis C virus; experiment: Antiviral activity against HCV genotype 1b infected in human HuH7 cells after 72 hrs by FRET assay; format: functional, organism-based, Hepacivirus hominis; settings: Huh-7, 72 h
In short: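 Replicon cells seeded 10K/well, attached overnight; compounds added with 0.5% v/v DMSO vehicle controls, typically 72 h. Alamar blue read first, then cells PBS-rinsed and lysed with reagent holding 150 mM NaCl and 20 μM final EDANS/DABCYL NS3 protease peptide; kinetic fluorescence 340/490 nm. EC₅₀ = concentration halving background-subtracted FRET signal versus DMSO wells.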

[4] = system: Hepatitis C virus; experiment: Antiviral activity against HCV genotype 1a H77c infected in human HuH7 cells after 5 days by ELISA; format: functional, organism-based, Hepacivirus hominis; settings: Huh-7, 120 h
In short: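 Genotype 1a (H77c) replicon cells, 1.5 × 10⁴/well in DMEM + 10% FBS, attached overnight at 37 °C; serially diluted compounds (in FBS-free DMEM) added, 5 days at 37 °C. Cells dried overnight at 37 °C to fix, Triton-permeabilized, casein-blocked; NS5A antiserum then HRP secondary, chemiluminescent read. Inhibition relative to untreated wells; background set with 500 nM NS3 inhibitor.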

[5] = system: Hepatitis C virus; experiment: Antiviral activity against HCV genotype 4a; format: functional, organism-based, Hepacivirus hominis
[6] = system: Hepatitis C virus; experiment: Antiviral activity against HCV genotype 2a JFH; format: functional, organism-based, Hepacivirus hominis; settings: subtype 2a JFH
[7] = system: Hepatitis C virus; experiment: Antiviral activity against HCV genotype 1a H77c infected in human HuH7 cells after 3 days by luciferase reporter gene assay; format: functional, organism-based, Hepacivirus hominis; settings: Huh-7, 72 h
In short: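 Titrated compounds in 384-well plates seeded with replicon cells, 2.4 × 10³/well in DMEM with 4% FCS, final DMSO 0.5% v/v; 3 days at 37 °C. Renilla luciferase read with EnduRen substrate at […] final after ≥1 h at 37 °C; EC₅₀ from four-parameter logistic fit.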

[8] = Cytotoxicity against human Huh7.5 cells; format: cell-based, Huh-7

SMILES | EC50 [1] [nM] | EC50 [3] [nM] | EC50 [4] [nM] | EC50 [5] [nM] | EC50 [6] [nM] | EC50 [7] [nM] | CC50 at 72 h [2] [nM] | CC50 [8] [nM]
O=C(Nc1ccc(/C=C/c2ccc(NC(=O)[C@@H]3CCCN3C(=O)Cc3ccccc3)cc2)cc1)[C@@H]1CCCN1C(=O)Cc1ccccc1 | > 5000 | – | – | 157 | 79 | – | > 30000 | –
O=C(Nc1ccc(C#Cc2ccc(NC(=O)[C@@H]3CCCN3C(=O)Cc3ccccc3)cc2)cc1)[C@@H]1CCCN1C(=O)Cc1ccccc1 | > 10000 | – | – | – | – | > 10000 | > 10000 | –
COc1cccc2c(C(=O)N3CCC[C@H]3C(=O)Nc3ccc(/C=C/c4ccc(NC(=O)[C@@H]5CCCN5C(=O)c5nc(Cl)cc6c(OC)cccc56)cc4)cc3)nc(Cl)cc12 | > 10000 | 7 | 37 | > 1000 | 2.2 | – | > 10000 | > 10000
O=C(Nc1ccc(/C=C/c2ccc(NC(=O)[C@@H]3CCCN3C(=O)c3nncc4ccccc34)cc2)cc1)[C@@H]1CCCN1C(=O)c1nncc2ccccc12 | > 5000 | 30 | 1000 | – | – | – | > 10000 | –
O=C(Nc1ccc(/C=C/c2ccc(NC(=O)[C@@H]3CCCN3C(=O)c3cccc4ccccc34)cc2)cc1)[C@@H]1CCCN1C(=O)c1cccc2ccccc12 | > 5000 | 1600 | > 10000 | – | – | – | > 10000 | –
CCc1cccnc1C(=O)N1CCC[C@H]1C(=O)Nc1ccc(/C=C/c2ccc(NC(=O)[C@@H]3CCCN3C(=O)c3ncccc3CC)cc2)cc1 | 3100 | 46 | 720 | – | – | – | > 10000 | –
O=C(Nc1ccc(-c2cc(-c3ccc(NC(=O)[C@@H]4CCCN4C(=O)Cc4ccccc4)cc3)[nH]n2)cc1)[C@@H]1CCCN1C(=O)Cc1ccccc1 | > 10000 | 4.8 | – | – | – | 1370 | > 10000 | –
C=Cc1cccnc1C(=O)N1CCC[C@H]1C(=O)Nc1ccc(/C=C/c2ccc(NC(=O)[C@@H]3CCCN3C(=O)c3ncccc3C=C)cc2)cc1 | > 5000 | 320 | 3500 | – | – | – | > 10000 | –
O=C(Nc1ccc(/C=C/c2ccc(NC(=O)[C@@H]3CCCN3C(=O)c3ncccc3-c3ccccc3)cc2)cc1)[C@@H]1CCCN1C(=O)c1ncccc1-c1ccccc1 | > 5000 | 820 | 2200 | – | – | – | > 10000 | –
COc1cccc2c(C(=O)N3CCC[C@H]3C(=O)Nc3ccc(-c4cc(-c5ccc(NC(=O)[C@@H]6CCCN6C(=O)c6nc(Cl)cc7c(OC)cccc67)cc5)[nH]n4)cc3)nc(Cl)cc12 | > 10000 | 11 | – | – | – | 120 | > 10000 | –
O=C(Nc1ccc(-c2cnc(-c3ccc(NC(=O)[C@@H]4CCCN4C(=O)Cc4ccccc4)cc3)o2)cc1)[C@@H]1CCCN1C(=O)Cc1ccccc1 | > 10000 | – | – | – | – | 1510 | 3300 | –
COc1cccc2c(C(=O)N3CCC[C@H]3C(=O)Nc3ccc(C#Cc4ccc(NC(=O)[C@@H]5CCCN5C(=O)c5nc(Cl)cc6c(OC)cccc56)cc4)cc3)nc(Cl)cc12 | > 10000 | 23 | – | – | – | 18 | > 10000 | –
CCc1ccccc1C(=O)N1CCC[C@H]1C(=O)Nc1ccc(/C=C/c2ccc(NC(=O)[C@@H]3CCCN3C(=O)c3ccccc3CC)cc2)cc1 | 4700 | – | – | – | – | – | > 10000 | –
COc1cccc2nc(C(=O)N3CCC[C@H]3C(=O)Nc3ccc(/C=C/c4ccc(NC(=O)[C@@H]5CCCN5C(=O)c5ccc6c(OC)cccc6n5)cc4)cc3)ccc12 | > 10000 | 971 | > 10000 | – | – | – | > 10000 | –
O=C(Nc1ccc(/C=C/c2ccc(NC(=O)[C@@H]3CCCN3C(=O)c3ccccc3)cc2)cc1)[C@@H]1CCCN1C(=O)c1ccccc1 | > 5000 | 100 | – | – | – | 6300 | > 10000 | –
COc1ccc2ccc(C(=O)N3CCC[C@H]3C(=O)Nc3ccc(/C=C/c4ccc(NC(=O)[C@@H]5CCCN5C(=O)c5ccc6ccc(OC)cc6n5)cc4)cc3)nc2c1 | > 10000 | 62 | 126 | – | – | – | > 10000 | –
CCc1ccnc(C(=O)N2CCC[C@H]2C(=O)Nc2ccc(/C=C/c3ccc(NC(=O)[C@@H]4CCCN4C(=O)c4cc(CC)ccn4)cc3)cc2)c1 | > 5000 | 390 | 4100 | – | – | – | > 10000 | –
O=C(Nc1ccc(/C=C/c2ccc(NC(=O)[C@@H]3CCCN3C(=O)c3ccc4ccccc4n3)cc2)cc1)[C@@H]1CCCN1C(=O)c1ccc2ccccc2n1 | > 5000 | 200 | 590 | – | – | – | > 10000 | –
O=C(Nc1ccc(/C=C/c2ccc(NC(=O)[C@@H]3CCCN3C(=O)c3ncnc4ccccc34)cc2)cc1)[C@@H]1CCCN1C(=O)c1ncnc2ccccc12 | > 5000 | 2300 | 910 | – | – | – | > 10000 | –
C=Cc1ccccc1C(=O)N1CCC[C@H]1C(=O)Nc1ccc(/C=C/c2ccc(NC(=O)[C@@H]3CCCN3C(=O)c3ccccc3C=C)cc2)cc1 | > 5000 | 1200 | 1100 | – | – | – | > 10000 | –
O=C(Nc1ccc(/C=C/c2ccc(NC(=O)[C@@H]3CCCN3C(=O)c3cncc4ccccc34)cc2)cc1)[C@@H]1CCCN1C(=O)c1cncc2ccccc12 | 42 | 140 | 1400 | – | – | – | > 10000 | –
COc1cccc2c(C(=O)N3CCC[C@H]3C(=O)Nc3ccc(-c4cnc(-c5ccc(NC(=O)[C@@H]6CCCN6C(=O)c6nc(Cl)cc7c(OC)cccc67)cc5)o4)cc3)nc(Cl)cc12 | > 10000 | 34 | – | – | – | 52 | > 10000 | –

More lines, main results first:

EC50 [1] [nM] | EC50 [3] [nM] | EC50 [4] [nM] | EC50 [5] [nM] | EC50 [6] [nM] | EC50 [7] [nM] | SMILES | CC50 at 72 h [2] [nM] | CC50 [8] [nM]
> 10000 | 36 | > 10000 | – | – | – | O=C(Nc1ccc(/C=C/c2ccc(NC(=O)[C@@H]3CCCN3C(=O)c3nccc4ccc(Cl)cc34)cc2)cc1)[C@@H]1CCCN1C(=O)c1nccc2ccc(Cl)cc12 | > 10000 | –
> 10000 | 139 | 255 | – | – | – | O=C(Nc1ccc(/C=C/c2ccc(NC(=O)[C@@H]3CCCN3C(=O)c3nccc4c(Cl)cccc34)cc2)cc1)[C@@H]1CCCN1C(=O)c1nccc2c(Cl)cccc12 | > 10000 | –
> 10000 | 32 | > 10000 | – | – | – | COc1cc2ccccc2c(C(=O)N2CCC[C@H]2C(=O)Nc2ccc(/C=C/c3ccc(NC(=O)[C@@H]4CCCN4C(=O)c4nc(OC)cc5ccccc45)cc3)cc2)n1 | > 10000 | –
> 10000 | 6 | 329 | – | – | – | Cc1cc2ccccc2c(C(=O)N2CCC[C@H]2C(=O)Nc2ccc(/C=C/c3ccc(NC(=O)[C@@H]4CCCN4C(=O)c4nc(C)cc5ccccc45)cc3)cc2)n1 | > 10000 | –
7900 | 42 | 236 | – | – | – | O=C(Nc1ccc(/C=C/c2ccc(NC(=O)[C@@H]3CCCN3C(=O)c3nccc4c(F)cccc34)cc2)cc1)[C@@H]1CCCN1C(=O)c1nccc2c(F)cccc12 | > 10000 | –
> 10000 | 215 | 175 | – | – | – | COc1cccc2c(C(=O)N3CCC[C@H]3C(=O)Nc3ccc(/C=C/c4ccc(NC(=O)[C@@H]5CCCN5C(=O)c5nccc6c(OC)cccc56)cc4)cc3)nccc12 | > 10000 | –
2100 | 110 | 761 | – | – | – | O=C(Nc1ccc(/C=C/c2ccc(NC(=O)[C@@H]3CCCN3C(=O)c3nccc4cc(Cl)ccc34)cc2)cc1)[C@@H]1CCCN1C(=O)c1nccc2cc(Cl)ccc12 | > 10000 | –
> 10000 | < 5 | > 10000 | – | – | – | Cc1cccc2c(C(=O)N3CCC[C@H]3C(=O)Nc3ccc(/C=C/c4ccc(NC(=O)[C@@H]5CCCN5C(=O)c5nccc6c(C)cccc56)cc4)cc3)nccc12 | > 10000 | –
> 10000 | 27 | 70 | – | – | – | O=C(Nc1ccc(/C=C/c2ccc(NC(=O)[C@@H]3CCCN3C(=O)c3nc(F)cc4ccccc34)cc2)cc1)[C@@H]1CCCN1C(=O)c1nc(F)cc2ccccc12 | > 10000 | –
> 10000 | 240 | > 10000 | – | – | – | O=C(Nc1ccc(/C=C/c2ccc(NC(=O)[C@@H]3CCCN3C(=O)c3cc(Cl)cc4ccccc34)cc2)cc1)[C@@H]1CCCN1C(=O)c1cc(Cl)cc2ccccc12 | > 10000 | –
6400 | – | 390 | – | – | – | O=C(Nc1ccc(/C=C/c2ccc(NC(=O)[C@@H]3CCCN3C(=O)c3nccc4ccccc34)cc2)cc1)[C@@H]1CCCN1C(=O)c1nccc2ccccc12 | > 10000 | –
> 10000 | 23 | 62 | – | – | – | O=C(Nc1ccc(/C=C/c2ccc(NC(=O)[C@@H]3CCCN3C(=O)c3nc(Cl)cc4ccccc34)cc2)cc1)[C@@H]1CCCN1C(=O)c1nc(Cl)cc2ccccc12 | > 10000 | –
> 10000 | 18 | 42 | – | – | – | O=C(Nc1ccc(/C=C/c2ccc(NC(=O)[C@@H]3CCCN3C(=O)c3nc(Cl)cc4c(F)cccc34)cc2)cc1)[C@@H]1CCCN1C(=O)c1nc(Cl)cc2c(F)cccc12 | > 10000 | –
> 10000 | 69 | 282 | – | – | – | O=C(Nc1ccc(/C=C/c2ccc(NC(=O)[C@@H]3CCCN3C(=O)c3ncc(Cl)c4ccccc34)cc2)cc1)[C@@H]1CCCN1C(=O)c1ncc(Cl)c2ccccc12 | > 10000 | –
